Consider 6 compounds from ChEMBL document CHEMBL1157006, “Cellular localization and allele-selective inhibition of mutant huntingtin protein by peptide nucleic acid oligomers containing the fluorescent nucleobase [bis-o-(aminoethoxy)phenyl]pyrrolocytosine” (Bioorg Med Chem Lett, 2009).

Assay [1] in a line: Inhibition of huntingtin […] expression in human GM04281 cells with 17 CAG repeats within wild type allele by Western blotting. The format is functional, cell-based. Particulars: in the assay text read “69 CAG repeats within mutant allele” for “17 CAG repeats within wild type allele”. In outline: (§1)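 Patient-derived GM04281 fibroblasts carrying both wild-type and mutant HTT alleles were exposed to PNA-peptide conjugates, at 1 µM or across a concentration series. Mutant and wild-type HTT protein were measured separately by western blot and expressed relative to untreated cells. Experiments were run in triplicate.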
In general terms: A western blot detects proteins with antibodies after separation by electrophoresis.

Assay [2] is described as follows: Inhibition of huntingtin […] expression in human GM04281 cells with 69 CAG repeats within mutant allele by Western blotting. In kind it is functional, cell-based. Particulars: in the assay text read “17 CAG repeats within wild type allele” for “69 CAG repeats within mutant allele”. In outline:
as §1

Assay [3] is described as follows: Ratio of IC50 for huntingtin […] expression in human GM04281 cells with 17 CAG repeats within wild type allele to huntingtin […] expression in human GM04281 cells with 69 CAG repeats within mutant allele. The format is functional.
Assay [4] in a line: Inhibition of huntingtin […] expression in human GM04281 cells with 17 CAG repeats within wild type allele at >1 uM by Western blotting. The format is functional. Particulars: in the assay text read “69 CAG repeats within mutant allele” for “17 CAG repeats within wild type allele”. In outline: as §1
Assay [5] can be described thus: Inhibition of huntingtin […] expression in human GM04281 cells with 69 CAG repeats within mutant allele at 0.2 to 2 uM by Western blotting. In kind it is functional. The essentials:
as §1

What is called IC50 is the concentration that inhibits the measured activity by half. Lower therefore signals greater potency in that assay. Turning to `Cc1cn(CC(=O)N(CCNC(=O)CN(CCNC(=O)CN(CCNC(=O)CN(CCNC(=O)CN(CCNC(=O)CN(CCNC(=O)CN(CCNC(=O)CN(CCNC(=O)CN(CCNC(=O)CN(CCNC(=O)CN(CCNC(=O)CN(CCN)C(=O)Cn2cnc3c(=O)[nH]c(N)nc32)C(=O)Cn2ccc(N)nc2=O)C(=O)Cn2cc(C)c(=O)[nH]c2=O)C(=O)Cn2cnc3c(=O)[nH]c(N)nc32)C(=O)Cn2ccc(N)nc2=O)C(=O)Cn2cc(C)c(=O)[nH]c2=O)C(=O)Cn2cnc3c(=O)[nH]c(N)nc32)C(=O)Cn2ccc(N)nc2=O)C(=O)Cn2cc(C)c(=O)[nH]c2=O)C(=O)Cn2cnc3c(=O)[nH]c(N)nc32)C(=O)Cn2ccc(N)nc2=O)CC(=O)NCCN(CC(N)=O)C(=O)Cn2cnc3c(=O)[nH]c(N)nc32)c(=O)[nH]c1=O`, the IC50 in assay [1] is 470 nM; in assay [2] it was over 2000 nM. For the same compound, in assay [3], the “Ratio IC50” value was over 4.
As for `Cc1cn(CC(=O)N(CCNC(=O)CN(CCNC(=O)CN(CCNC(=O)CN(CCNC(=O)CN(CCNC(=O)CN(CCNC(=O)CN(CCNC(=O)CN(CCNC(=O)CN(CCNC(=O)CN(CCNC(=O)CN(CCNC(=O)CN(CCN)C(=O)Cn2cnc3c(=O)[nH]c(N)nc32)C(=O)Cn2cc3cc(-c4c(OCCN)cccc4OCCN)[nH]c3nc2=O)C(=O)Cn2cc(C)c(=O)[nH]c2=O)C(=O)Cn2cnc3c(=O)[nH]c(N)nc32)C(=O)Cn2ccc(N)nc2=O)C(=O)Cn2cc(C)c(=O)[nH]c2=O)C(=O)Cn2cnc3c(=O)[nH]c(N)nc32)C(=O)Cn2ccc(N)nc2=O)C(=O)Cn2cc(C)c(=O)[nH]c2=O)C(=O)Cn2cnc3c(=O)[nH]c(N)nc32)C(=O)Cn2ccc(N)nc2=O)CC(=O)NCCN(CC(N)=O)C(=O)Cn2cnc3c(=O)[nH]c(N)nc32)c(=O)[nH]c1=O`, the 50% inhibitory concentration (IC50) in assay [1] amounted to 540 nM; in assay [2], 1680 nM.
With `Cc1cn(CC(=O)N(CCNC(=O)CN(CCNC(=O)CN(CCNC(=O)CN(CCNC(=O)CN(CCNC(=O)CN(CCNC(=O)CN(CCNC(=O)CN(CCNC(=O)CN(CCNC(=O)CN(CCNC(=O)CN(CCNC(=O)CN(CCN)C(=O)Cn2cnc3c(=O)[nH]c(N)nc32)C(=O)Cn2ccc(N)nc2=O)C(=O)Cn2cc(C)c(=O)[nH]c2=O)C(=O)Cn2cnc3c(=O)[nH]c(N)nc32)C(=O)Cn2ccc(N)nc2=O)C(=O)Cn2cc(C)c(=O)[nH]c2=O)C(=O)Cn2cnc3c(=O)[nH]c(N)nc32)C(=O)Cn2cc3cc(-c4c(OCCN)cccc4OCCN)[nH]c3nc2=O)C(=O)Cn2cc(C)c(=O)[nH]c2=O)C(=O)Cn2cnc3c(=O)[nH]c(N)nc32)C(=O)Cn2ccc(N)nc2=O)CC(=O)NCCN(CC(N)=O)C(=O)Cn2cnc3c(=O)[nH]c(N)nc32)c(=O)[nH]c1=O`, the values for the IC50 in assay [1] and in assay [2] were 710 nM and 1860 nM, respectively.
Taken in the same sequence, the figures for `Cc1cn(CC(=O)N(CCNC(=O)CN(CCNC(=O)CN(CCNC(=O)CN(CCNC(=O)CN(CCNC(=O)CN(CCNC(=O)CN(CCNC(=O)CN(CCNC(=O)CN(CCNC(=O)CN(CCNC(=O)CN(CCNC(=O)CN(CCN)C(=O)Cn2cnc3c(=O)[nH]c(N)nc32)C(=O)Cn2cc3cc(-c4c(OCCN)cccc4OCCN)[nH]c3nc2=O)C(=O)Cn2cc(C)c(=O)[nH]c2=O)C(=O)Cn2cnc3c(=O)[nH]c(N)nc32)C(=O)Cn2ccc(N)nc2=O)C(=O)Cn2cc(C)c(=O)[nH]c2=O)C(=O)Cn2cnc3c(=O)[nH]c(N)nc32)C(=O)Cn2cc3cc(-c4c(OCCN)cccc4OCCN)[nH]c3nc2=O)C(=O)Cn2cc(C)c(=O)[nH]c2=O)C(=O)Cn2cnc3c(=O)[nH]c(N)nc32)C(=O)Cn2ccc(N)nc2=O)CC(=O)NCCN(CC(N)=O)C(=O)Cn2cnc3c(=O)[nH]c(N)nc32)c(=O)[nH]c1=O` were 580 nM and 1300 nM.
On to `Cc1cn(CC(=O)N(CCNC(=O)CN(CCNC(=O)CN(CCNC(=O)CN(CCNC(=O)CN(CCNC(=O)CN(CCNC(=O)CN(CCNC(=O)CN(CCNC(=O)CN(CCNC(=O)CN(CCNC(=O)CN(CCNC(=O)CN(CCN)C(=O)Cn2cnc3c(=O)[nH]c(N)nc32)C(=O)Cn2cc3cc(-c4c(OCCN)cccc4OCCN)[nH]c3nc2=O)C(=O)Cn2cc(C)c(=O)[nH]c2=O)C(=O)Cn2cnc3c(=O)[nH]c(N)nc32)C(=O)Cn2cc3cc(-c4c(OCCN)cccc4OCCN)[nH]c3nc2=O)C(=O)Cn2cc(C)c(=O)[nH]c2=O)C(=O)Cn2cnc3c(=O)[nH]c(N)nc32)C(=O)Cn2cc3cc(-c4c(OCCN)cccc4OCCN)[nH]c3nc2=O)C(=O)Cn2cc(C)c(=O)[nH]c2=O)C(=O)Cn2cnc3c(=O)[nH]c(N)nc32)C(=O)Cn2ccc(N)nc2=O)CC(=O)NCCN(CC(N)=O)C(=O)Cn2cnc3c(=O)[nH]c(N)nc32)c(=O)[nH]c1=O`, for which the IC50 in assay [1] is 970 nM; in assay [2] it was over 4000 nM. In addition, the results for the “inhibition (INH)” value in assay [4] and in assay [5] were over 50% and under 50%, respectively.
`Cc1cn(CC(=O)N(CCNC(=O)CN(CCNC(=O)CN(CCNC(=O)CN(CCNC(=O)CN(CCNC(=O)CN(CCNC(=O)CN(CCNC(=O)CN(CCNC(=O)CN(CCNC(=O)CN(CCNC(=O)CN(CCNC(=O)CN(CCN)C(=O)Cn2cnc3c(=O)[nH]c(N)nc32)C(=O)Cn2cc3cc(-c4c(OCCN)cccc4OCCN)[nH]c3nc2=O)C(=O)Cn2cc(C)c(=O)[nH]c2=O)C(=O)Cn2cnc3c(=O)[nH]c(N)nc32)C(=O)Cn2cc3cc(-c4c(OCCN)cccc4OCCN)[nH]c3nc2=O)C(=O)Cn2cc(C)c(=O)[nH]c2=O)C(=O)Cn2cnc3c(=O)[nH]c(N)nc32)C(=O)Cn2cc3cc(-c4c(OCCN)cccc4OCCN)[nH]c3nc2=O)C(=O)Cn2cc(C)c(=O)[nH]c2=O)C(=O)Cn2cnc3c(=O)[nH]c(N)nc32)C(=O)Cn2cc3cc(-c4c(OCCN)cccc4OCCN)[nH]c3nc2=O)CC(=O)NCCN(CC(N)=O)C(=O)Cn2cnc3c(=O)[nH]c(N)nc32)c(=O)[nH]c1=O`: the IC50 is 2600 nM in assay [1] and over 4000 nM in assay [2].
